# Article PMC4324687 (Pharmacology Research & Perspectives, 2015)
# “And” between values parts separate entries of the source, which are not always exact repeats. Equal entries are not always repeated. Where two headings read alike, the source gives them in different places.
# Assays:
# [1] = cited from earlier work
# [2] = Metabolic profiling of pooled urine; assay type: in vivo, human; conditions: single pool 0–96 h
# [3] = test system: patients with metastatic melanoma; assay: Safety assessments in patients with metastatic melanoma; assay type: in vivo, human
# Summary of the method: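 Seven patients received a single oral 960-mg dose of 14C-labelled test compound on day 15 after ≥8 h fasting. Monitoring ran through the study and a 28-day follow-up and covered adverse events, routine laboratory values, physical examination, vital signs, electrocardiography, dermatology, and head/neck and chest CT. SCC cases were followed until death, consent withdrawal or loss to follow-up. Severity was graded by NCI CTCAE v4.0 and summarised.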
# CYP3A4 = conditions: human liver microsomes; ref F. Hoffmann-La Roche, data on file; cited from earlier work
# [4] = dog plasma after oral administration; ref F. Hoffmann-La Roche, data on file; cited from earlier work
# [5] = Metabolic profiling of pooled plasma; assay type: in vivo, human; conditions: for proportion of total chromatographic radioactivity in plasma, overall: over the 48-h interval postdose
# [6] = assay type: in vivo, human
# [7] = Metabolic profiling of pooled feces; assay type: in vivo, human
# [8] = ref F. Hoffmann-La Roche, data on file, cited from earlier work
# [9] = Pharmacokinetics of 14C-vemurafenib-related material; assay type: in vivo, human; conditions: for Cmax, mean ± SD [CV%]: single oral 960-mg dose
# [10] = cited from earlier work; remark: listed apart in the source
# [11] = laboratory evaluation, of seven patients
# [12] = within 18 days after dosing, listed as 14C-vemurafenib
# [13] = plasma, N=5, listed as 14C-vemurafenib
smiles,measurement,setting,value
CCCS(=O)(=O)Nc1ccc(F)c(C(=O)c2c[nH]c3ncc(-c4ccc(Cl)cc4)cc23)c1F [vemurafenib],median elimination half-life (population PK modeling),"[1]; continual multiple-dose vemurafenib, ref Genentech, Inc. [2014]",57 h
same,elimination half-life after a single dose,"[1]; single dose, ref Ribas et al. [2014]",~25 h
same,% of total administered (input radioactive) dose in urine,[2],~1%
same,severity of most adverse events,[3]; NCI CTCAE grade 1 or 2,mild or moderate
same,"serious adverse events (all grade 3), number of events","[3]; cuSCC, cuSCC and keratoacanthoma, considered related",Three
same,elevated low-density lipoprotein cholesterol level,[3]; [11],three
same,grade 3 lymphopenia,[3]; [11],four
same,low white blood cell count,[3]; [11],three
same,changes in electrocardiography or vital signs,[3]; seven patients,No clinically significant changes
same,patients with at least one adverse event related to vemurafenib,[3]; seven patients,All patients
same,treatment discontinuation because of an adverse event,[3]; seven patients,No patient discontinued treatment
same,tolerability,"[3]; seven patients, 960 mg twice daily",well-tolerated
same,primary enzyme responsible for metabolism and formation of hydroxylated metabolites,CYP3A4,CYP3A4 was the primary enzyme
same,component status of unchanged parent drug in plasma,[4],major component
same,"proportion of radioactivity in pooled plasma, mean ± SD",[5]; 4–6 h pool,99.5 ± 1.4%
same,"proportion of radioactivity in pooled plasma, mean ± SD",[5]; 12–24 h pool,95.9 ± 5.5%
same,"proportion of radioactivity in pooled plasma, mean ± SD",[5]; 36–48 h pool,96.0 ± 3.8%
same,"proportion of total chromatographic radioactivity in plasma, overall",[5]; listed as parent compound,95%
same,"proportion of total chromatographic radioactivity in plasma, overall",[5]; listed as parent molecule,> 95%
same,time within which the majority of fecal radioactivity was eliminated,[6]; cumulative excretion in feces,≤ 264 h
same,time within which the majority of urinary radioactivity was eliminated,[6]; cumulative excretion in urine,≤ 192 h
same,"radioactivity recovered in feces, mean ± SD",[6]; within 18 days after dosing,Approximately 94%
same,"radioactivity recovered in feces, range",[6]; within 18 days after dosing,89.4–97.6%
same,"radioactivity recovered in urine, mean",[6]; within 18 days after dosing,≤ 1%
same,"radioactivity recovered in urine, range",[6]; within 18 days after dosing,0.56–1.63%
same,"radioactivity recovered in feces, mean ± SD",[6]; [12],94.1% and 94.1 ± 2.7%
same,"radioactivity recovered in urine, mean",[6]; [12],< 1%
same,"14C-vemurafenib-related material recovered from urine and feces, range","[6]; within 18 days after dosing, seven patients",91.0–98.3%
same,"proportion of radioactivity in feces, mean",[7]; 48–96 h pool,55.5 ± 20.1%
same,% of the total input dose found in pooled feces,[7]; first 48 h,38%
same,"proportion of all recovered radioactivity in feces, mean ± SD",[7]; first 48 h pool,94.2 ± 5.8%
same,% of the total radioactive dose found in pooled feces,[7]; within the first 96 h,~55%
same,component status of unchanged parent drug in plasma,[8]; rat plasma after oral administration,major component
same,route of recovery of vemurafenib-derived radioactivity (parent plus metabolites),[8]; rats,primarily recovered in feces
same,"Blood/plasma AUC ratio, mean ± SD [CV%]",[9]; N=5,0.72 ± 0.050 [6.83]
same,14C-vemurafenib-related material that might be bound to the cellular compartment in whole blood,[9]; assuming 40–50% of whole blood is cells,10–20%
same,"Tmax, median (minimum–maximum)","[9]; blood, N=5",4.1 (4–12) ^1 h
same,"t½ (elimination half-life), mean ± SD [CV%]","[9]; blood, N=5",84.4 ± 24.6 [29.1] h
same,"Cmax, mean ± SD [CV%]","[9]; blood, N=5",5.25 ± 1.71 [32.5] μg eq/mL
same,"Blood/plasma AUC ratio, range","[9]; human, blood and plasma, oral, 960 mg",0.69–0.81
same,"plasma elimination half-life of 14C-vemurafenib-related material, range",[9]; plasma,51 to 86 h
same,"Tmax, median (minimum–maximum)","[9]; plasma, N=5",4.1 (4–12) ^1 h
same,"t½ (elimination half-life) of 14C-vemurafenib-related material, mean ± SD [CV%]","[9]; plasma, N=5",71 h
same,"t½ (elimination half-life) of 14C-vemurafenib-related material, mean ± SD [CV%]",[9]; [13],71.1 ± 15.4 [21.6] h
same,"Cmax, mean ± SD [CV%]",[9]; [13],7.83 ± 2.28 [29.1] μg eq/mL
same,maximum tolerated dose and recommended dose for further clinical evaluation,"[10]; phase 1 data, ref Flaherty et al. [2010]",960 mg twice daily
same,pharmacokinetics with hand-filled capsules versus tablets,"[10]; phase 1 trial PLX06-02, ref phase 1 trial PLX06-02",No differences
